In PMC7141570 (Febs Letters, 2000):
Several values for one entry are separate records, joined by “and”; a condition that tells them apart may be missing. Equal values may be shown once. Entries after “also recorded” stand apart in the source; their conditions may differ.

Key:
[1] = target: T1, APN in rat brain membranes (Rattus norvegicus, UniProt P15684); test: Competition with [125I]RB 129 binding on rat brain membranes; settings: for inhibition of specific [125I]RB 129 binding (qualitative): rat brain membranes
T1 sequence (P15684 1-965): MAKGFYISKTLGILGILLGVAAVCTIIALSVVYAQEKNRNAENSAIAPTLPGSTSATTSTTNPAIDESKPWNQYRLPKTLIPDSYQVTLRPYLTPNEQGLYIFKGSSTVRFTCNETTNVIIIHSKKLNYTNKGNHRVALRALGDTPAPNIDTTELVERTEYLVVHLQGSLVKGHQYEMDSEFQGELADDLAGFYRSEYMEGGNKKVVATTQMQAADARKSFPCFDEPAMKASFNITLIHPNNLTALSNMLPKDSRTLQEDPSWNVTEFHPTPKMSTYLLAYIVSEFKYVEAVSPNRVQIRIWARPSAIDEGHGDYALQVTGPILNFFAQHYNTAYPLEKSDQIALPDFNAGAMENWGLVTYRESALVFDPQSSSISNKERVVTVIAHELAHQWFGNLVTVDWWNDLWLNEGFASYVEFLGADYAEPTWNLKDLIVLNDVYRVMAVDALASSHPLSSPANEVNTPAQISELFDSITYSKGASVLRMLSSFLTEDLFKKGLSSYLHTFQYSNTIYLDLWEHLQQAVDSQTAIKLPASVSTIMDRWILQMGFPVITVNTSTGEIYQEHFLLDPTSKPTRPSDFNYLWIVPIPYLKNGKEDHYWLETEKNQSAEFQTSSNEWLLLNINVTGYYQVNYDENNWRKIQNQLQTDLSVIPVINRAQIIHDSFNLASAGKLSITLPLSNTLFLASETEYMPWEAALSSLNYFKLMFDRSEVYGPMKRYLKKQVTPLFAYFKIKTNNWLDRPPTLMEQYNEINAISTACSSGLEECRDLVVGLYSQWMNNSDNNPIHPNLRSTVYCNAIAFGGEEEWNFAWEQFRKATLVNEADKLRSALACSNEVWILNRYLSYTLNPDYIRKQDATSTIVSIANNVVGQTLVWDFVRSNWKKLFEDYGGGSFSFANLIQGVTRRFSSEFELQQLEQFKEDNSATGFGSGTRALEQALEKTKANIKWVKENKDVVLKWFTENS

[2] = target: pure porcine APN; settings: read-out: K i in enzymatic studies; cited from earlier work
[3] = target: T2, recombinant pig APN (Sus scrofa, UniProt P15145); type: binding; settings: transfected COS-7 cell membranes
T2 sequence (P15145 1-963): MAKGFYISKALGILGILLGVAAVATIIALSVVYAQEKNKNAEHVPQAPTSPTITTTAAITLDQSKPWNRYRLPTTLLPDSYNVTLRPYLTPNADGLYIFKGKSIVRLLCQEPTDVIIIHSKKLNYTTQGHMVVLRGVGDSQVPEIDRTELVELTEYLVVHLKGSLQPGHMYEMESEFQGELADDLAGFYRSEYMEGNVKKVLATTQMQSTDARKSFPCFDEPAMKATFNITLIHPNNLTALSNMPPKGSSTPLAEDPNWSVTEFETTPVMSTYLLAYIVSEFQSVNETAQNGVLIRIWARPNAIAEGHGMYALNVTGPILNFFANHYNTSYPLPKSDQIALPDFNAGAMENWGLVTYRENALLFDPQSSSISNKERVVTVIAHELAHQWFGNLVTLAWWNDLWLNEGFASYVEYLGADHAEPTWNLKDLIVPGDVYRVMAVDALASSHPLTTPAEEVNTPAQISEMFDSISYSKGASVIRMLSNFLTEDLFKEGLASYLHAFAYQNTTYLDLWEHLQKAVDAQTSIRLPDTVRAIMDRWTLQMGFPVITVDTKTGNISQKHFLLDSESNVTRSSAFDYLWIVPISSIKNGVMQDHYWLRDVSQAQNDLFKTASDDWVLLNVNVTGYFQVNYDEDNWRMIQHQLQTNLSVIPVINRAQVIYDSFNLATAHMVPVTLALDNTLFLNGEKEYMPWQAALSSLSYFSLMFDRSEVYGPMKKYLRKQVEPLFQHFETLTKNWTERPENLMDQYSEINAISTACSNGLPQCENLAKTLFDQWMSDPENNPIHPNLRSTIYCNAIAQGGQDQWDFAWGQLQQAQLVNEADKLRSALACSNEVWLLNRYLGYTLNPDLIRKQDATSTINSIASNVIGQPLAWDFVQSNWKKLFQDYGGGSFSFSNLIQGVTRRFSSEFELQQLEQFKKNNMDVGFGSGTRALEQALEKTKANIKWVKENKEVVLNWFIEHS

[4] = target: NEP; settings: read-out: K i for NEP; enzymatic assay; cited from earlier work
[5] = target: T2, recombinant pig APN; type: binding
Summary of the method: (§1)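 Pig APN cDNA, wild-type or E350A, in pcDNA3 was electroporated (50 μg per 10×10^6 cells) into COS-7 cells grown in DMEM with 10% FCS, then kept 48 h at 37°C. Membranes (100 000×g) were resuspended in 50 mM Tris–HCl pH 7.4 with 0.02% bacitracin, 50–100 μg protein/tube. Saturation used 0.075–8 nM [125I]RB 129 for 80 min at 35°C with thiorphan, 1 μM RB 129 for nonspecific binding, GF/B filtration and Scatchard analysis.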

[6] = target: T3, APN mutant E^350A (Sus scrofa, UniProt P15145, E350A); test: [125I]RB 129 binding to mutated APN expressed in COS-7 cells; design: species or system pig; settings: E^350A mutated APN in COS-7 cells
T3 sequence (P15145 2-963 E350A): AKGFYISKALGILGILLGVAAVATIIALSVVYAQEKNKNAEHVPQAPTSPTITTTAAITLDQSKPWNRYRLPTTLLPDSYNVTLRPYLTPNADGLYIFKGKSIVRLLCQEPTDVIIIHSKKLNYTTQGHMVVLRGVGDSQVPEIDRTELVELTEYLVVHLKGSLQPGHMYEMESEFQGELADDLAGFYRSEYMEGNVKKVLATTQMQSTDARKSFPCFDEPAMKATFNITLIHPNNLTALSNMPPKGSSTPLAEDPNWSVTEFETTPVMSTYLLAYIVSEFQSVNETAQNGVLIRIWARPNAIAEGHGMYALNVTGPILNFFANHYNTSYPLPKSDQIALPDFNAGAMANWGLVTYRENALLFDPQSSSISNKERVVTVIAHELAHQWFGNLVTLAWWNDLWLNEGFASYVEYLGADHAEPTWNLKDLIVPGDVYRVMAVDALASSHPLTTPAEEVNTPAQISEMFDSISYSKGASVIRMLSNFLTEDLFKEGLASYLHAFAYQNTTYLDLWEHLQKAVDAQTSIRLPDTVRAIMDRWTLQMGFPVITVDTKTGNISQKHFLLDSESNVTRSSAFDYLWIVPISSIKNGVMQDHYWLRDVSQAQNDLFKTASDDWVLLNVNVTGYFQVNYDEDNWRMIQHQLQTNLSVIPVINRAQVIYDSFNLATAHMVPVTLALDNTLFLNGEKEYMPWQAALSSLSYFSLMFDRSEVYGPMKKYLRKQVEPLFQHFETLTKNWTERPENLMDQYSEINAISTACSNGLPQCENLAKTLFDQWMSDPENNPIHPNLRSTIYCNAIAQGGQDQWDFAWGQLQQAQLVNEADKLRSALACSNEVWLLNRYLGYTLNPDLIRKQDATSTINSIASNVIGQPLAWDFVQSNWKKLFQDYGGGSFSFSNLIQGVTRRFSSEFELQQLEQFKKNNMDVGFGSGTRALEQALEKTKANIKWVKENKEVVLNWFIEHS
Summary of the method: as §1

[7] = target: T1, APN in rat brain membranes; test: [125I]RB 129 kinetic and saturation binding to rat brain membranes
Summary of the method: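 Rat brain minus cerebellum homogenised in 50 mM Tris–HCl pH 7.4, spun at 1000×g then 100 000×g; pellet resuspended in buffer with 0.02% bacitracin, 0.4–0.6 mg protein/ml. Incubations at 35°C with thiorphan. Kinetics used 100 pM [125I]RB 129, with dissociation started by 1 μM unlabeled RB 129 after 120 min. Saturation ran 0.075–8 nM for 80 min. Nonspecific binding defined with 1 μM RB 129; bound ligand collected on GF/B filters.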

## NC(CS)Cc1ccccc1 (stereo not shown) [Phe‐thiol]
[1]
  inhibition of specific [125I]RB 129 binding (qualitative): concentration‐dependent inhibition
[2]
  Ki: 12.1 nM

## O=C(CC(Cc1ccccc1)C(=O)N[C@@H](Cc1ccccc1)C(=O)O)NO (stereo partly shown) [RB 38A]
[1]; rat brain membrane K i vs enzymatic K i on porcine APN
  fold lower affinity in rat brain binding versus enzymatic assay: more than 10 fold
[1]
  inhibition of specific [125I]RB 129 binding (qualitative): concentration‐dependent inhibition
[2]
  Ki: 120 nM
[3]
  inhibition of specific [125I]RB 129 binding (qualitative): concentration‐dependent inhibition

## C[C@H](N)P(=O)(O)C[C@@H](Cc1ccccc1)C(=O)N[C@@H](Cc1ccc(O)c(I)c1)C(=O)O [RB 129, 2(S)‐benzyl‐3‐[hydroxy(1′(R)‐aminoethyl)phosphinyl]propanoyl‐L‐3‐iodotyrosine]
[1]
  inhibition of specific [125I]RB 129 binding (qualitative): concentration‐dependent inhibition
[4]
  Ki: 23.6 nM
[3]
  inhibition of specific [125I]RB 129 binding (qualitative): concentration‐dependent inhibition

## C[C@H](N)P(=O)(O)C[C@@H](Cc1ccccc1)C(=O)N[C@@H](Cc1ccc(O)c([125I])c1)C(=O)O [[^125I]RB 129, 2(S)‐benzyl‐3‐[hydroxy(1′(R)‐aminoethyl)phosphinyl]propanoyl‐L‐3‐[^125I]iodotyrosine]
[5]; 50–100 μg/ml recombinant APN protein
  specific binding at routine protein concentration: 80–98%
[5]; recombinant APN in COS-7 cells
  specific binding at the K d value: ~92%
[5]; recombinant APN wild-type in COS-7 cells
  maximal capacity of binding sites (B max): 650±67 fmol/mg of protein
[6]
  specific binding on mutated APN: No specific binding; also recorded: non‐measurable specific binding
[7]; 100 pM ligand, 35°C, rat brain membranes
  association rate constant, k +1: 1.58e+06 M⁻¹ s⁻¹
[7]; 100 pM, 35°C
  incubation time to reach binding equilibrium: 80 min
[7]; 0.4–0.6 mg/ml rat brain membrane protein
  specific binding at routine protein concentration: 80–98%
[7]; dissociation initiated with 1 μM unlabeled RB 129, 35°C
  dissociation rate constant (k −1): 0.022 min⁻¹
[7]; rat brain homogenates
  specific binding at the K d value: 95%
[7]; saturation, rat brain homogenates
  maximal capacity of binding sites (B max): 722±88 fmol/mg of protein and 722 fmol/mg of protein
